# Test results: ChEMBL document CHEMBL1165965, “Synthesis and structure-activity relationships of 1,2,3,4-tetrahydropyrido[2,3-b]pyrazines as potent and selective inhibitors of the anaplastic lymphoma kinase” (Bioorg Med Chem, 2010)
# Experiments:
# [1] = biological target: MAP/microtubule affinity-regulating kinase 3 (Homo sapiens) (UniProt P27448); assay: Inhibition of MARK3 at 1 uM
# Summary of the method: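 Kinase-panel screen using KINOMEscan technology, with 250–400 kinases per panel. Each compound was tested at a single concentration, and inhibition of each kinase was recorded. Selectivity was summarised as S(90), the fraction of kinases inhibited by more than 90%.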
# [2] = biological target: Receptor-interacting serine/threonine-protein kinase 2 (Homo sapiens) (UniProt O43353); assay: Inhibition of RIPK2 at 1 uM
# [3] = biological target: T1, Myosin light chain kinase family member 4 (Homo sapiens) (UniProt Q86YV6); assay: Inhibition of SgK085 at 1 uM
# T1 sequence (whole entry): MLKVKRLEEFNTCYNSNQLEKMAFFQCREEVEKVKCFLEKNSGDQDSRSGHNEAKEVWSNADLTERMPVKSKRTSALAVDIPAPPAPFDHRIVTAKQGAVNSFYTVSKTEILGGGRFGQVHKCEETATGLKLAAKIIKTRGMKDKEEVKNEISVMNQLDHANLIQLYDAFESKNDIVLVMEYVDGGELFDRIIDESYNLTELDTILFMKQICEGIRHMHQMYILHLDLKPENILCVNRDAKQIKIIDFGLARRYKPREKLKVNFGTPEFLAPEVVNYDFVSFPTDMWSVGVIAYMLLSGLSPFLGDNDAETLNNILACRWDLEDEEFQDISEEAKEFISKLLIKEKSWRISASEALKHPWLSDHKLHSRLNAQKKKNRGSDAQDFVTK
# [4] = biological target: T2, Uncharacterized serine/threonine-protein kinase SBK3 (Homo sapiens) (UniProt P0C264); assay: Inhibition of SgK110 at 1 uM
# T2 sequence (whole entry): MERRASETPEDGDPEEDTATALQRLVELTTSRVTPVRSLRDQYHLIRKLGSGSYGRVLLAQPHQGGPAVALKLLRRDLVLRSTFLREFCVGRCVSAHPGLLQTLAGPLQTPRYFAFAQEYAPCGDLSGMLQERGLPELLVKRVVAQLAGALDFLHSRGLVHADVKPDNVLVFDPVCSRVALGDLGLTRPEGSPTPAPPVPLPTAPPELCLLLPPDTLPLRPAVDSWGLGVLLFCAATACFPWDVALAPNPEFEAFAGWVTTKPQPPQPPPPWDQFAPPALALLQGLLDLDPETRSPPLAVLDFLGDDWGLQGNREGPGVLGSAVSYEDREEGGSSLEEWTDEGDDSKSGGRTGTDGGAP
# [5] = biological target: TRAF2 and NCK-interacting protein kinase (Homo sapiens) (UniProt Q9UKE5); assay: Inhibition of TNIK at 1 uM
# Summary of the method: (§1)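 Single-concentration screen on the Ambit KINOMEscan platform, run against a panel of 250–400 kinases. Per-kinase inhibition was also summarized as S(90), the fraction of kinases inhibited by more than 90%.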
# [6] = biological target: Vascular endothelial growth factor receptor 2 (Homo sapiens) (UniProt P35968); assay: Inhibition of VEGFR2 at 1 uM
# [7] = biological target: Activin receptor type-1-like (Homo sapiens) (UniProt P37023); assay: Inhibition of ACVRL1 at 1 uM
# Summary of the method: (§2)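 Ambit KINOMEscan screen at a single concentration across a 250–400 kinase panel, recorded as percent inhibition. Selectivity was expressed as S(90), the fraction of kinases inhibited >90%.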
# [8] = biological target: Cyclin-dependent kinase 5 (Homo sapiens) (UniProt Q00535); assay: Inhibition of CDK5 at 1 uM; summary of the method: as §2
# [9] = biological target: T3, Serine/threonine-protein kinase DCLK1 (Homo sapiens) (UniProt O15075); assay: Inhibition of DCAMKL1 at 1 uM
# T3 sequence (whole entry): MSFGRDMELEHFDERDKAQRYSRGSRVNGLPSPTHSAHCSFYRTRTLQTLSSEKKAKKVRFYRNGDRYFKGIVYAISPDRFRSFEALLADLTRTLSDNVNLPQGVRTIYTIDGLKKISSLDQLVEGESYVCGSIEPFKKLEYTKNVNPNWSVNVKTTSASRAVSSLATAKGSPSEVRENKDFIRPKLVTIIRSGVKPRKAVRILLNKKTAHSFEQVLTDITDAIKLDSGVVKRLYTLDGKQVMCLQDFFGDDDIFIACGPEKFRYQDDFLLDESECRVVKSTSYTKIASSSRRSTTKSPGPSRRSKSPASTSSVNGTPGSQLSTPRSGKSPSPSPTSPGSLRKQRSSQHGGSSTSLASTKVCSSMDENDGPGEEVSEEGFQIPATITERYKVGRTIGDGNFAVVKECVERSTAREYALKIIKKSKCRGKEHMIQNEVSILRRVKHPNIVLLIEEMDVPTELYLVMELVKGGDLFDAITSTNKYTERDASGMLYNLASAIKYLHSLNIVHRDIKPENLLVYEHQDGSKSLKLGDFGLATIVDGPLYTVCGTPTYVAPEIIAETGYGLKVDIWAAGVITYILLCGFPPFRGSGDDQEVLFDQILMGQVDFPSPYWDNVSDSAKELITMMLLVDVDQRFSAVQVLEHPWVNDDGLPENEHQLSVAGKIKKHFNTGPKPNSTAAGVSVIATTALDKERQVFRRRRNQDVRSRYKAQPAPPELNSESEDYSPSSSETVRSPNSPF
# [10] = biological target: T4, Serine/threonine-protein kinase DCLK3 (Homo sapiens) (UniProt Q9C098); assay: Inhibition of DCAMKL3 at 1 uM
# T4 sequence (whole entry): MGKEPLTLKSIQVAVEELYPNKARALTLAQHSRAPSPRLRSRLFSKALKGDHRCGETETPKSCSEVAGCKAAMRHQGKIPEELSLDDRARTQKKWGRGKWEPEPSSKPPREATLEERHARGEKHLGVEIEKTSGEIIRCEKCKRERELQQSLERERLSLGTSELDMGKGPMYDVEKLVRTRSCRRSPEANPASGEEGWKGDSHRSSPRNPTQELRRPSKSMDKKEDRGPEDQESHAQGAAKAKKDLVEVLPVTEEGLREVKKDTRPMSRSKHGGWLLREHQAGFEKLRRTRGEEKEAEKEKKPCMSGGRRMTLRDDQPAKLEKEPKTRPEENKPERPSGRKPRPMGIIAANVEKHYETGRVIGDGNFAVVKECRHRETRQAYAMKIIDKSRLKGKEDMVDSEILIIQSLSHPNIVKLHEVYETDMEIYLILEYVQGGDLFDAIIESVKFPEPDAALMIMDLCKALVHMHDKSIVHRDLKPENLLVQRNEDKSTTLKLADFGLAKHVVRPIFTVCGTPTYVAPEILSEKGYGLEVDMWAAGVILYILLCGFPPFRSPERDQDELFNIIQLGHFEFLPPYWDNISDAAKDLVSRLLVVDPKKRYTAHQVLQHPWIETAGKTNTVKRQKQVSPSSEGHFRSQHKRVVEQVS
# [11] = biological target: Ephrin type-A receptor 7 (Homo sapiens) (UniProt Q15375); assay: Inhibition of EPHA7 at 1 uM
# Summary of the method: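 Single-concentration screen using Ambit Bioscience KINOMEscan technology across a panel of 250–400 kinases. Per-kinase inhibition from this screen was summarized as S(90), the fraction of kinases inhibited by more than 90%.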
# [12] = biological target: Tyrosine-protein kinase FRK (Homo sapiens) (UniProt P42685); assay: Inhibition of FRK at 1 uM; summary of the method: as §1
# Sequence of Activin receptor type-1-like (Homo sapiens) (P37023 whole entry): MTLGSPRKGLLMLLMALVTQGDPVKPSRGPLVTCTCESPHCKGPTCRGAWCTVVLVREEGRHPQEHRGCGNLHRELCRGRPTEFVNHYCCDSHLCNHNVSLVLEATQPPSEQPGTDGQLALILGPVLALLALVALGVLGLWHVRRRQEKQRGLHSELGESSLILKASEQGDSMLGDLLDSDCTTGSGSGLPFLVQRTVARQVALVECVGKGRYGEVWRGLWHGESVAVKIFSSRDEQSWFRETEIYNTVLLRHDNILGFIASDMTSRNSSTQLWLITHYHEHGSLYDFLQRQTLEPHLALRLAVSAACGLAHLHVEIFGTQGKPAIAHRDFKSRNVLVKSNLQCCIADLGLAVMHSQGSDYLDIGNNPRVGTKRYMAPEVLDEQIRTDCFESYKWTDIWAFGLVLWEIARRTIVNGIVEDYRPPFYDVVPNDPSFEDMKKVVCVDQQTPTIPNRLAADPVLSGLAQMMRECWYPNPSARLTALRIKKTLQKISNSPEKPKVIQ
# Sequence of Receptor-interacting serine/threonine-protein kinase 2 (Homo sapiens) (O43353 whole entry): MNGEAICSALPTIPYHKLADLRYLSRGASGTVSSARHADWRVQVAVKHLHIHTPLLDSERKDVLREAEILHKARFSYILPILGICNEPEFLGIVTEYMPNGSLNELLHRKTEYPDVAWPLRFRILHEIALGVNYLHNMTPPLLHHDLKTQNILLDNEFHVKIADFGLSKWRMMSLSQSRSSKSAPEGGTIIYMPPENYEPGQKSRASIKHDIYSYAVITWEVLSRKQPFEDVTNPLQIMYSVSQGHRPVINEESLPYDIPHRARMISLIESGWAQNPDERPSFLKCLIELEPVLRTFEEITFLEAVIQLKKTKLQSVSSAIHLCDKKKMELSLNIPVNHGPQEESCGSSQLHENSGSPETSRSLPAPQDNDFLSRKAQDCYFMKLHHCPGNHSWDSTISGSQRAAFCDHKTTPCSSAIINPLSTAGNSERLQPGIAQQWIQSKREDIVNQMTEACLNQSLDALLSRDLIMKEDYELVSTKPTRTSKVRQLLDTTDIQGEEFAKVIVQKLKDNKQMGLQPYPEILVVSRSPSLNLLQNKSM
# Sequence of TRAF2 and NCK-interacting protein kinase (Homo sapiens) (Q9UKE5 whole entry, looked up): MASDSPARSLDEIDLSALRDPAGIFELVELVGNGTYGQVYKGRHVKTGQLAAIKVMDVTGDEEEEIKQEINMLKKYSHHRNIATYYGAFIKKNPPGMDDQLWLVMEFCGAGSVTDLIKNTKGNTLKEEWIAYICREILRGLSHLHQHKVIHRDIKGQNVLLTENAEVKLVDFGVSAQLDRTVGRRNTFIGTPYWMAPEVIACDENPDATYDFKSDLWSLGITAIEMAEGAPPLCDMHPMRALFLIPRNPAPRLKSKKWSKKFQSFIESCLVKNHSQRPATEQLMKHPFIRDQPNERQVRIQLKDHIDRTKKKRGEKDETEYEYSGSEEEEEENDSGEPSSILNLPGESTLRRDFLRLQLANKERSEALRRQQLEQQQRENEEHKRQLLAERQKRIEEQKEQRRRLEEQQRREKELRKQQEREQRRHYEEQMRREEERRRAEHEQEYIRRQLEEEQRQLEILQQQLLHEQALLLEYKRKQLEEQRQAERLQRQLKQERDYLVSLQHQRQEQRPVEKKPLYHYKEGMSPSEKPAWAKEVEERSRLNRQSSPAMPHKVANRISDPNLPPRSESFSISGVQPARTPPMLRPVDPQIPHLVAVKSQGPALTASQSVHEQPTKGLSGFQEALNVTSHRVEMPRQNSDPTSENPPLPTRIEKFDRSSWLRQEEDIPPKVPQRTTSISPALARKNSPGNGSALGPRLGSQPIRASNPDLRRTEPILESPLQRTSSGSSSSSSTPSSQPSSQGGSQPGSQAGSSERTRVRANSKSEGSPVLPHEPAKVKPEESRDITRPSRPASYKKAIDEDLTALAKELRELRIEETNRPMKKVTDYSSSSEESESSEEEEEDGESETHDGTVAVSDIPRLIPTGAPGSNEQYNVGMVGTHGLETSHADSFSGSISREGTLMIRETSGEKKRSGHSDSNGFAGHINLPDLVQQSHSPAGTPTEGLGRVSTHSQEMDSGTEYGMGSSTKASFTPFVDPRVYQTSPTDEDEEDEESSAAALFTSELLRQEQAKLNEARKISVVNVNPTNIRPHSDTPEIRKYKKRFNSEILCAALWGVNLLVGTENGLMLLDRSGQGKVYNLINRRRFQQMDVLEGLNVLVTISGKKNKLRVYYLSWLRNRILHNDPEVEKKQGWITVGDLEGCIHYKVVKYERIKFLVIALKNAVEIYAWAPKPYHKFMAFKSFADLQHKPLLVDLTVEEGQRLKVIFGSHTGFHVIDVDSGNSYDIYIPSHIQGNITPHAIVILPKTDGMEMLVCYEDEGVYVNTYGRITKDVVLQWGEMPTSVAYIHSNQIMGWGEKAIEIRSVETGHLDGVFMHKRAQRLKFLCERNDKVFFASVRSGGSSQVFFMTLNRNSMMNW
# Sequence of Cyclin-dependent kinase 5 (Homo sapiens) (Q00535 whole entry, looked up): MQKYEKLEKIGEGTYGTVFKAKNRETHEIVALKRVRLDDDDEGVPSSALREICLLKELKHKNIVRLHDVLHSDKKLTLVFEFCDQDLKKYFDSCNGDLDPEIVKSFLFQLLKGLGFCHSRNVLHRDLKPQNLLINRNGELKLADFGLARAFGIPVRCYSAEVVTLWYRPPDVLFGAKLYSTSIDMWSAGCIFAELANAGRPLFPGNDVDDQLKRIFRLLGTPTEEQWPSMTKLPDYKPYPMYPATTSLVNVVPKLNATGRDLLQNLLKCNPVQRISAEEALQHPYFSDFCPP
# Sequence of MAP/microtubule affinity-regulating kinase 3 (Homo sapiens) (P27448 whole entry, looked up): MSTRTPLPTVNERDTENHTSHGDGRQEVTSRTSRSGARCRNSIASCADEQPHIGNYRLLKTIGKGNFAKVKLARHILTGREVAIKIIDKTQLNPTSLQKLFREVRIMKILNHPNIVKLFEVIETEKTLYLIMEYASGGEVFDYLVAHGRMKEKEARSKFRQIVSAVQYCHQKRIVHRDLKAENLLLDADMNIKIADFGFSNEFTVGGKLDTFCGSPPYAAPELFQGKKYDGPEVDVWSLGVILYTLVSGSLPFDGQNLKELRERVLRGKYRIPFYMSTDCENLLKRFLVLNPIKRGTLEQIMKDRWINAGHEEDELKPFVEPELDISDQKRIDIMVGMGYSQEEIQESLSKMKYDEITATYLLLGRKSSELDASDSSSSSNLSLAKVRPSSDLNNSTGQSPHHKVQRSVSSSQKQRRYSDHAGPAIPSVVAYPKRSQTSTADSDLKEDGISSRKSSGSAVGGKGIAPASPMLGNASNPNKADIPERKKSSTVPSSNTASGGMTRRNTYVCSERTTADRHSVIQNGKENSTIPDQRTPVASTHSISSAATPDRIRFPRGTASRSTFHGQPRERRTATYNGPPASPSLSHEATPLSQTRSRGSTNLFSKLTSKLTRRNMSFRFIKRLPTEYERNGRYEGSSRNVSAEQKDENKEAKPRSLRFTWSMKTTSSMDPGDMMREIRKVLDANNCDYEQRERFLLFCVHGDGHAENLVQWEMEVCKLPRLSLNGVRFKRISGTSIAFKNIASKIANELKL
# Sequence of Vascular endothelial growth factor receptor 2 (Homo sapiens) (P35968 whole entry): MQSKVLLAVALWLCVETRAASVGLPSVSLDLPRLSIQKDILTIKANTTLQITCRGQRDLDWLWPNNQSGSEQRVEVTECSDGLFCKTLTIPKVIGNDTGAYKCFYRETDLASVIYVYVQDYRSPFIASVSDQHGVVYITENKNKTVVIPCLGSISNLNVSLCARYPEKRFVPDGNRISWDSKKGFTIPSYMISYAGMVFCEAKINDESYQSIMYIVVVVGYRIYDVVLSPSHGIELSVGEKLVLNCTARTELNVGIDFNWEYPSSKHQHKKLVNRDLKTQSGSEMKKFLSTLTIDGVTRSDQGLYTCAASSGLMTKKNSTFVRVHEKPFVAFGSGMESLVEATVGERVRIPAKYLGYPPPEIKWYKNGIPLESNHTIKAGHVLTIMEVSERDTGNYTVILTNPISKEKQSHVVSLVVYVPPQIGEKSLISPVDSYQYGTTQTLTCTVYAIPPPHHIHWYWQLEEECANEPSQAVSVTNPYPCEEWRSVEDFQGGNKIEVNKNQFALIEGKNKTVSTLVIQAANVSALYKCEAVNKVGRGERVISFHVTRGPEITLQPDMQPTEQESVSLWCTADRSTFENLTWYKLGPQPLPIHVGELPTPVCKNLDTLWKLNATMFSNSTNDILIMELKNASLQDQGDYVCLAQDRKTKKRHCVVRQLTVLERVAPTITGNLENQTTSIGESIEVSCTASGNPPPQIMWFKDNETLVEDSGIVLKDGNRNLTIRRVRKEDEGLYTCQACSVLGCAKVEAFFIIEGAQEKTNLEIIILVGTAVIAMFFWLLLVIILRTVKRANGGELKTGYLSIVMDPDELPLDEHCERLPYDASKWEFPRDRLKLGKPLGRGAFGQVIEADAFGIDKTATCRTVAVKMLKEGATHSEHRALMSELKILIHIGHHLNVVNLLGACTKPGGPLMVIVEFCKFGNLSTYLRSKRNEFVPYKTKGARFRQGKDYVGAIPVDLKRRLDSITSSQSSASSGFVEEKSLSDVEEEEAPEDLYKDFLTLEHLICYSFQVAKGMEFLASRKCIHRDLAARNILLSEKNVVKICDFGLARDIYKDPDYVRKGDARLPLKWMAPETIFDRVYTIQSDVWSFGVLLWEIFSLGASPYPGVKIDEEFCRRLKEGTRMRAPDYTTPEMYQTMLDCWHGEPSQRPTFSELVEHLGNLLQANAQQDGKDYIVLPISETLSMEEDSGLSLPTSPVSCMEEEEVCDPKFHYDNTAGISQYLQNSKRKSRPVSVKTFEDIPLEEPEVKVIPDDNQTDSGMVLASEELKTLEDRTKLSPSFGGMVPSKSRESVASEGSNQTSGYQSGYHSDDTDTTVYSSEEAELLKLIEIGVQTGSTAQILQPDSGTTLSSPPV
Compound,inhibition [1] [%],inhibition [2] [%],inhibition [3] [%],inhibition [4] [%],inhibition [5] [%],inhibition [6] [%],inhibition [7] [%],inhibition [8] [%],inhibition [9] [%],inhibition [10] [%],inhibition [11] [%],inhibition [12] [%]
COC1CCN(C(=O)c2ccc(-c3cnc4c(c3)N(Cc3cc(Cl)ccc3C(F)(F)F)CCN4)cc2)CC1,< 50,< 50,,,< 50,< 50,< 50,< 50,,,< 50,< 50
O=C(c1ccc(-c2cnc3c(c2)N(Cc2cc(Cl)ccc2C(F)(F)F)CCN3)cc1)N1CCCCC1,< 50,< 50,,,< 50,< 50,< 50,< 50,,,< 50,< 50
FC(F)(F)c1ccc(Cl)cc1CN1CCNc2ncc(-c3ccnc(N4CCNCC4)c3)cc21,< 50,< 50,< 50,96,< 50,< 50,< 50,< 50,98,99,< 50,< 50
O=C(O)c1ccc(-c2cnc3c(c2)N(Cc2cc(Cl)ccc2C(F)(F)F)CCN3)cc1,< 50,< 50,,,< 50,< 50,< 50,< 50,,,< 50,< 50
O=C(c1ccc(-c2cnc3c(c2)N(Cc2cc(Cl)ccc2C(F)(F)F)CCN3)cc1)N1CCC(N2CCCC2)CC1,< 50,< 50,,,< 50,< 50,< 50,< 50,,,< 50,< 50

# The remaining lines, values ahead:
inhibition [1] [%],inhibition [2] [%],inhibition [3] [%],inhibition [4] [%],inhibition [5] [%],inhibition [6] [%],inhibition [7] [%],inhibition [8] [%],inhibition [9] [%],inhibition [10] [%],inhibition [11] [%],inhibition [12] [%],Compound
< 50,< 50,< 50,< 50,< 50,< 50,< 50,< 50,90,84,< 50,< 50,CN1CCN(c2ccc(-c3cnc4c(c3)N(Cc3cc(Cl)ccc3Cl)CCN4)cn2)CC1
< 50,< 50,< 50,< 50,< 50,< 50,< 50,< 50,91,75,< 50,< 50,CN1CCN(c2ccc(-c3cnc4c(c3)N(Cc3cc(Cl)ccc3C(F)(F)F)CCN4)cn2)CC1
< 50,< 50,< 50,71,< 50,< 50,< 50,< 50,< 50,92,< 50,< 50,CC(=O)N1CCN(c2cc(-c3cnc4c(c3)N(Cc3cc(Cl)ccc3C(F)(F)F)CCN4)ccn2)CC1
< 50,< 50,< 50,< 50,82,< 50,< 50,< 50,< 50,< 50,< 50,66,CN1CCN(c2ccc(-c3cnc4c(c3)N(Cc3c(F)ccc(F)c3Cl)CCN4)cn2)CC1
< 50,< 50,< 50,< 50,< 50,< 50,< 50,< 50,94,89,< 50,< 50,CN1CCN(c2ccc(-c3cnc4c(c3)N(Cc3cc(F)ccc3F)CCN4)cn2)CC1
